Source: PubChem
Rows were chosen to be rich in hits. Some 1.7% of all compounds tested hit in one or more screens of this group.
PLC-beta3 inh = human PLC-beta3 inhibitors, primary screen, biochemical, fluorescence; 1-phosphatidylinositol 4,5-bisphosphate phosphodiesterase beta-3 (Homo sapiens), Q01970; Purified PLC-beta3, fluorogenic substrate; inhibition, % at 12.2 µM; 370,000 compounds, 0.18% hits;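 note: 0% = median of compound wells on plate and 100% = full blocker control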
PLCg1 inh = PLC-gamma1 enzyme inhibitors, primary screen, biochemical, fluorescence, purified enzyme; 1-phosphatidylinositol 4,5-bisphosphate phosphodiesterase gamma-1 (Homo sapiens), P19174; fluorogenic substrate; inhibition, % at 12.2 µM; 370,000 compounds, 0.84% hits; AID 720700, 2013; in the data active = inhibition above about 9.5%
UCH37 inh = inhibitors of human UCH37 deubiquitinase, primary screen, biochemical, Ub-AMC cleavage, fluorescence | Ubiquitin carboxyl-terminal hydrolase isozyme L5 (Homo sapiens), Q9Y5K5 | purified proteasome/UCH37 | inhibition, % (test concentration not listed) | 330,000 compounds, 0.33% hits | AID 588478, 2011;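 active = mean inhibition over replicate wells above about 20%, limit read from the data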;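 note: 0% = compound-free wells with enzyme and 100% = wells lacking proteasome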
Target sequence (Q9Y5K5 whole entry, looked up): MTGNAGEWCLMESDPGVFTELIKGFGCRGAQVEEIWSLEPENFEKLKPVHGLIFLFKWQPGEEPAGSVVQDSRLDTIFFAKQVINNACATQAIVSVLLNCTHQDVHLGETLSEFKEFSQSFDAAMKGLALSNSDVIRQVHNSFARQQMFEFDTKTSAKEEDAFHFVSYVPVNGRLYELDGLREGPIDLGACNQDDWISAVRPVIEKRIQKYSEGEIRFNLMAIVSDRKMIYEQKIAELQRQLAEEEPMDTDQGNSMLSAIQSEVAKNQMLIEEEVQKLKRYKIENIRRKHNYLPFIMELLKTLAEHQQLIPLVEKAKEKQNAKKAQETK
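Schedule: 30 min plus 25 min, room temperature / Material: human UCH37 within purified proteasomes / Technique: AMC fluorescence intensity at 355/460 nm / Buffer or medium: pH 7.4 Tris-HCl (50 mM) with ovalbumin, ATP-MgCl2, DTT / Controls: wells without proteasome as full block, compound-free enzyme plus substrate as uninhibited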
Rpn11 block = Rpn11 (PSMD14) deubiquitinase inhibitors, primary screen, biochemical, fluorescence polarization, uHTS; inhibition, % at 20 µM; 360,000 compounds, 0.59% hits; 26S proteasome non-ATPase regulatory subunit 14 (Homo sapiens), O00487; human 26S proteasome, Ub4-pepOG fluorescence polarization; 20S core pre-blocked with epoxomicin;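 active = inhibition at 20 µM, scaled to each plate's controls, above about 33%, limit read from the data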
Target sequence (O00487 whole entry, looked up): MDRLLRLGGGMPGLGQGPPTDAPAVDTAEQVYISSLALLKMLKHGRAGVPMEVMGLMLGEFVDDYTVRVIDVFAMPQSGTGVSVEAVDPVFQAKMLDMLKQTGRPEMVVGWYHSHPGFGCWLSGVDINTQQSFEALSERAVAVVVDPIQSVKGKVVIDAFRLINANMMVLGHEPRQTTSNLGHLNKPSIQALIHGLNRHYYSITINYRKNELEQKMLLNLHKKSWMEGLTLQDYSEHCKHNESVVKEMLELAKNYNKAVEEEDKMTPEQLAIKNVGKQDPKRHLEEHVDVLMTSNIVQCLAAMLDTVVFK
PLCgamma1 ctr = PLC-gamma1 enzyme inhibitors, counter-screen for PLC-beta3 inhibitor project, biochemical, fluorescence. purified PLC-gamma1, fluorogenic substrate. shares compounds with PLCg1 inh. AID 743258, 2014. 3,300 compounds, 3.1% hits. inhibition, % at 12.3 µM; in the data active = inhibition above about 9.5%
PLCb3 confirm = PLC-beta3 inhibitor confirmation, biochemical, fluorescence, purified enzyme | shares compounds with PLCg1 inh | fluorogenic substrate fluorescence | inhibition, % at 12.3 µM | 3,300 compounds, 1% hits
The depositor's hits bear a star; nt = not tested or not shown. Cut-off read from the data, not from the text of the source, unless noted: active = inhibition above about 11%; inactive = the rest.

SMILES	PLC-beta3 inh	PLCg1 inh	UCH37 inh	Rpn11 block	PLCgamma1 ctr	PLCb3 confirm
C=CCN1C(=O)/C(=C/N(C)C)S/C1=N\S(=O)(=O)c1cccs1	12*	8	nt	6	0	3
CC(C)N(C(=O)[C@H]1C[C@H](CC(=O)NCCN2CCOCC2)C(=O)N2CCc3c([nH]c4ccc(Cl)cc34)[C@]12C)C(C)C	3	9.9*	0	0	-7	-1
Cc1nn(CC(=O)N2CCCC2)c(=O)c2nn(-c3ccccc3)c(C)c12	12*	3	3	-4	-4	1
O=C(NCCCN1CCOCC1)C(=O)NN=Cc1c2ccccc2cc2ccccc12	nt	nt	2	nt	nt	nt
CC(C)c1onc(C(=O)N2CCOCC2)c1[N+](=O)[O-]	13*	8	0	16	-5	-1
CC(C)CCNC(=O)C(c1ccncc1)N(C(=O)Cn1nnc(-c2ccc(F)cc2)n1)c1ccccc1F (stereo not drawn)	3	10*	-1	-3	-3	0
COC(=O)[C@]12C[C@H](CC(=O)NCCCCc3ccccc3)C(=O)N(Cc3cccc4ccccc34)C1=C[C@H](C(C)C)O[C@@H]2C1CC1	2	13*	nt	nt	-1	-6
CCCCN(C(=O)CNC(=O)c1ccco1)C(C(=O)NC1CCCC1)c1ccc(OC)cc1 (stereo not drawn)	-1	12*	3	-3	-3	-2
Nc1ccc2nc(-c3cccnc3)[nH]c2c1	-39	-37	8	7	nt	nt
Nc1ncnc2c1ncn2[C@@H]1O[C@H](COS(=O)(=O)O)[C@@H](O)[C@H]1O	1	1	nt	-4	nt	nt
CC(=NNC(=O)COc1ccc(C)cc1[N+](=O)[O-])c1cccs1	nt	nt	2	nt	nt	nt
O=C(c1ccco1)N1CCN=C1SCc1c(F)cccc1Cl	-2	0	2	-2	nt	nt
O=C(Nc1ccc(Cl)cc1)c1ccco1	2	0	1	4	nt	nt
CN(CC(=O)Nc1cccc(F)c1)C(=O)Cc1ccsc1	-5	-4	nt	-4	nt	nt
Cn1c(=O)c2c(nc(CN3CCN(CCO)CC3)n2Cc2ccccc2Cl)n(C)c1=O	6	12*	2	3	-1	-1
O=C(CNC(=O)c1cccc(F)c1)NN=Cc1cc(Br)ccc1OCc1ccccc1	nt	nt	1	nt	nt	nt
Cc1[nH]n(-c2ccccc2)c(=O)c1-c1ccc(Cl)cc1	2	2	4	2	nt	nt
O=C(CCNC(=O)c1ccc([N+](=O)[O-])cc1)NN=Cc1ccc(F)cc1	nt	nt	0	nt	nt	nt
CC(=NNC(=O)NC1CCCCC1)c1ccc(Cl)s1	nt	nt	0	nt	nt	nt
Cc1ccccc1NC(=S)c1nc2ccccc2[nH]1	3	10*	1	14	0	1
COc1ccc(C=c2sc(=CC(=O)c3ccc(C)cc3)[nH]c2=O)c(OC)c1	nt	nt	10	nt	nt	nt
CCOC(=O)c1ccc(N/C(=N\S(=O)(=O)c2ccccc2C)c2ccccc2)cc1	2	10*	nt	-8	-2	-4
Cc1cc(NN=Cc2c[nH]c3ccccc23)c2ccccc2n1	nt	nt	-22	nt	nt	nt
O=C(NC(Cc1ccccc1)C(=O)NC1CC1)OCc1ccccc1 (stereo not drawn)	-4	0	0	10	nt	nt
O=C(Cc1ccc(NC(=O)C2CCN(C(=O)C3CCCCC3)CC2)cc1)Nc1ccc(C(=O)N2CCOCC2)cc1	10	13*	1	5	0	3
SMILES	PLC-beta3 inh	PLCg1 inh	UCH37 inh	Rpn11 block	PLCgamma1 ctr	PLCb3 confirm
CCOc1ccccc1N1CCN(C(=S)NCc2ccccc2)CC1	4	9.7*	2	0	-2	-2
O=C(Cc1ccc(Cl)cc1)NN1C(=O)c2ccccc2C1=O	4	11*	0	0	-9	0
CSc1ccc(C=Nn2c(C)nnc2C)cc1	nt	nt	2	nt	nt	nt
Brc1cnc(OCc2ccccc2)nc1OCc1ccccc1	12*	8	4	-2	-7	-6
COc1ccccc1C(=O)NC(=O)COc1ccc([N+](=O)[O-])cc1	-2	9.8*	4	-4	-4	-1
Nc1[nH][nH]c(=O)c1N=Nc1cccc(Cl)c1	11*	11*	11	-5	0	4
CC/C(Cc1ccccc1)=N/NC(=O)CNC(=O)c1ccc(Cl)cc1Cl	-1	11*	nt	1	-5	-2
Cc1c(C(=O)NN)[nH]c2ccc([N+](=O)[O-])cc12	59*	1	2	2	-8	-2
S=C(NCc1ccco1)NN=Cc1ccccc1Cl	nt	nt	3	nt	nt	nt
O=C(NC(=S)N1CCc2ccccc21)c1ccccc1Br	5	11*	10	-10	-3	4
Cc1cccc(S(=O)(=O)Nc2ccc3c(c2)OCCO3)c1	-5	0	-2	3	nt	nt
CCOc1ccc(NC2=C(Cl)C(=O)N(Cc3ccccc3)C2=O)cc1	0	11*	3	-7	-1	1
CC(C)(Oc1ccc(Cl)cc1)C(=O)OCC(=O)Nc1ncc(Cl)cc1Cl	12*	8	4	5	-1	1
CCn1cnnc1SCC(=O)Nc1ccccc1C(=O)NC1CC1	11*	11*	3	2	-2	0
CC1CCC(C(C)C)C(OCC(O)C[N+]2(C)CCCCC2)C1 (stereo not drawn)	0	11*	3	-2	-3	-1
CC(C)CN(C(=O)COC(=O)Cc1n[nH]c(=O)c2ccccc12)C1CCS(=O)(=O)C1 (stereo not drawn)	2	12*	3	-4	-7	-2
CCCNC(=O)C1(C)CCN(C(=O)c2ccc(C)c(F)c2)C1 (stereo not drawn)	12*	2	nt	-4	-2	1
CCc1ccc(NS(=O)(=O)c2ccc3c(c2)CCN3C(=O)CCC(=O)O)cc1	0	10*	2	-2	-6	-5
CC(C)(C)N1C(=O)c2ccc(C(=O)O)cc2C1=O	1	1	-2	0	nt	nt
O=C(O)c1ccc(NC2=C/C(=N/S(=O)(=O)c3ccccc3)c3ccccc3C2=O)cc1	7	11*	nt	-13	18*	8
O=S(=O)(NC1CCCC1)c1ccccc1Br	16*	9	0	10	-1	0
COc1ccc(CNC(=O)C2CCC(CNS(=O)(=O)c3ccc(C)cc3)CC2)cc1 (stereo not drawn)	2	10*	6	3	-5	-2
CSc1nnc(C(C)(C)C)c(=O)n1N=Cc1ccc(Cl)cc1	nt	nt	2	nt	nt	nt
Nc1c(C(=O)NN=Cc2cccnc2)oc2nc(-c3ccco3)cc(-c3ccco3)c12	nt	nt	-13	nt	nt	nt
COc1ccccc1CC(NC(C)=O)C(=O)NC1CCN(C(=O)Nc2cccc(F)c2)CC1 (stereo not drawn)	3	-1	7	-2	nt	nt
CCOC(=O)C1=C(C)N=c2sc(=Cc3ccc(OC(C)=O)c(OCC)c3)c(=O)n2C1/C=C/c1ccccc1 (stereo not drawn)	nt	nt	3	nt	nt	nt
